This is an account of results in ChEMBL document CHEMBL1121619, “Demethyl analogues of psychoactive methoxyphenalkylamines: synthesis and serotonin receptor affinities” (J Med Chem, 1980).

Experiment [1] concerns the target T1, 5-hydroxytryptamine receptor 2B (Rattus norvegicus, UniProt P30994). In words: Antagonistic against 5-hydroxytryptamine 2B receptor. It is filed as functional. The settings on record: read-out: pA2 (converted).
For experiment [2], the target named is T1, 5-hydroxytryptamine receptor 2B. The experiment is described as follows: Antagonistic activity against 5-hydroxytryptamine 2B receptor obtained from rat stomach fundus preparation. Format: functional, tissue-based. The settings on record: read-out: pA2 (converted).
The subject of experiment [3] is Rattus norvegicus. The experiment is described as follows: Compound was tested for its activity for maximal correct- drug lever responding at doses 3 mg/Kg in rat; Range 0-8%. Format: functional. A digest of the protocol:
(§1)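 Rats were trained in a two-lever drug discrimination procedure to tell 5-methoxy-N,N-dimethyltryptamine hydrogen oxalate (1.5 mg/kg) from saline. Each challenge dose was given to three to six rats, and the percentage of drug-lever responding was recorded.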

The subject of experiment [4] is Rattus norvegicus. In words: Compound was tested for its activity for maximal correct- drug lever responding at doses 2 mg/Kg in rat; Range 0-8%. It is filed as functional. A digest of the protocol:
as §1

Experiment [5] relates to Rattus norvegicus. In words: Compound was tested for its activity for maximal correct- drug lever responding at doses 5 mg/Kg in rat; Range 0-8%. It is filed as functional. Put shortly: as §1
In experiment [6] the target is Serotonin (5-HT) receptor. The experiment is described as follows: (§2) Antagonistic activity of corresponding methoxy compound against serotonin 5-HT receptor. Format: functional.
In experiment [7] the target is T1, 5-hydroxytryptamine receptor 2B. The description is as §2. The settings on record: read-out: pA2 (converted). Format: functional.

Structures are written as SMILES.

T1 sequence (P30994 whole entry): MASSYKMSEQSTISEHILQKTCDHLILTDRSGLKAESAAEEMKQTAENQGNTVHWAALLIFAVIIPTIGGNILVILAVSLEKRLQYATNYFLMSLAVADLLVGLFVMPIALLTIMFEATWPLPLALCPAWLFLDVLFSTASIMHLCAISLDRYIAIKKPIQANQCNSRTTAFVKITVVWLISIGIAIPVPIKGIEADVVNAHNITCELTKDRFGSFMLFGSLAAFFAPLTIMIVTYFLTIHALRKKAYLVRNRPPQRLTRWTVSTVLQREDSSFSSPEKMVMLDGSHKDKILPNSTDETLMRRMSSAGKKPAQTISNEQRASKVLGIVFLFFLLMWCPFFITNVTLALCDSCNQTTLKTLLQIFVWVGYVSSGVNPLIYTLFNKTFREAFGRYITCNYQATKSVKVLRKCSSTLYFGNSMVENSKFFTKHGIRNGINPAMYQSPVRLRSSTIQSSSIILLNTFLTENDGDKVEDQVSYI

With `COc1cc(CC(C)N)c(O)cc1C` (centres undefined), the figures for the Kb in experiment [1] and in experiment [2] were 75.9 nM and 36.3 nM, respectively.

Take `COc1ccc(OCc2ccccc2)c(CCN(C)C)c1`: the Kb in experiment [1] was 302 nM; in experiment [2], 3630 nM.

Consider `COc1ccc(O)c(CCN(C)C)c1`, for which the Kb in experiment [1] is 302 nM; in experiment [2] it was 145 nM.

Consider `COc1ccc(CC(C)N)cc1O` (centres undefined), for which the Kb in experiment [1] was 3550 nM; in experiment [2], 135 nM.

For the compound `COc1ccc(O)c(CCN)c1`, the Kb in experiment [1] was 141 nM; in experiment [2], 79.4 nM.

On to `COc1ccc(O)c(CC(C)N)c1` (centres undefined), for which the results for the Kb in experiment [1] and in experiment [2] were 148 nM and 100 nM, respectively.

For the compound `COc1ccc(CC(C)N)c(O)c1` (centres undefined), the Kb in experiment [1] was 2510 nM.

Turning to `COc1ccc(O)c(CC(C)N(C)C)c1` (centres undefined), the Kb in experiment [1] is 316 nM; in experiment [2], 166 nM.

On to `COc1cc(C)c(O)cc1CC(C)N` (centres undefined), for which the Kb is 75.9 nM in experiment [1] and 12.3 nM in experiment [2]. Also, the Activity in the experiment on Rattus norvegicus [3], in the experiment with Rattus norvegicus [4] and with Rattus norvegicus [5] was 0% throughout.

For `NCCc1ccccc1O`, the pA2 (as a rule, a measure of antagonist potency on a negative log scale) in experiment [6] came to 5.52.

On to `COc1cc(CC(C)N)ccc1O` (stereo not drawn) [3-O-METHYL-ALPHA-METHYLDOPAMINE], for which the Kb was 3550 nM in experiment [1] and 6460 nM in experiment [2].

As for `NCCc1ccc(O)cc1` [TYRAMINE], the Kb in experiment [7] was 7940 nM.
